# Measured values: BindingDB's records for doi:10.1021/jm950716i (Cortech, 1996)
# Biological target: T1, B2 bradykinin receptor (Rattus norvegicus, UniProt P25023)
# T1 sequence (P25023 whole entry): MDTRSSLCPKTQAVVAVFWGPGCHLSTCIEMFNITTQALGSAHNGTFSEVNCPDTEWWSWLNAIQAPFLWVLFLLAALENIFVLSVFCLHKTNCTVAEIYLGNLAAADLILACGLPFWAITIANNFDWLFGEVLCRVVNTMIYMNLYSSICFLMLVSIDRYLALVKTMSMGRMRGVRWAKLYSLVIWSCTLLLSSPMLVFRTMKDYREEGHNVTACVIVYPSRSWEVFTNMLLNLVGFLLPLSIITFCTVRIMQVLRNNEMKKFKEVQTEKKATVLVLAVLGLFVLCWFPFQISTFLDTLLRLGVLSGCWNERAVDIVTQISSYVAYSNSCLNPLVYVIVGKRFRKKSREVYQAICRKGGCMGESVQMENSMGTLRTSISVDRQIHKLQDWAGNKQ
# Test: In vitro Bradykinin receptor B2 antagonist activity by using rat uterus functional assay
# Outline: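 Uterine horns from female Sprague-Dawley rats primed with stilbesterol (100 μg/kg) 18 h earlier. Tissue held at 1 g tension in De Jalon's solution, 31 °C, aerated. […] Potency by Arunlakshana-Schild analysis.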
smiles,measurement,value
N=C(N)NCCCCC(=O)N1CCC[C@@H]1C(=O)N1C[C@@H](O)C[C@@H]1C(=O)NCC(=O)N[C@@H](Cc1cccs1)C(=O)N[C@@H](CO)C(=O)N1Cc2ccccc2C[C@@H]1C(=O)N(CC(=O)N[C@@H](CCCNC(=N)N)C(=O)O)C1CCCCC1,Kd,0.0224 µM
